Results published in ChEMBL document CHEMBL2203168, “Amine linked flavonoid dimers as modulators for P-glycoprotein-based multidrug resistance: structure-activity relationship and mechanism of modulation” (J Med Chem, 2012).

Columns and labels:
[1] = species on record: Homo sapiens; assay: Inhibition of P-gp-mediated paclitaxel resistance in human LCC6MDR cells assessed as fold decrease in paclitaxel IC50 for cytotoxic activity at 1 uM after 5 days by MTS assay relative to parental cells; type: cell-based
[2] = species on record: Homo sapiens; assay: Inhibition of P-gp-mediated paclitaxel resistance in human LCC6MDR cells assessed as fold decrease in paclitaxel IC50 for cytotoxic activity at 0.5 uM after 5 days by MTS assay relative to parental cells; type: cell-based
[3] = system: MDR; assay: Cytotoxicity against human MDA435/LCC6MDR cells expressing MDR after 72 hrs; type: functional, cell-based
Method in brief: (§1)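 Cells seeded at 1 × 10⁴ per well in supplemented DMEM and given graded doses of dimer for 72 h at 37 °C, 5% CO₂. Survival measured and IC50 derived. N = 1–3 independent experiments, mean ± SEM.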

[4] = Cytotoxicity against human LCC-6 cells after 72 hrs; type: functional, cell-based; conditions: LCC-6, 72 h; method in brief: as §1
[5] = system: L929; assay: Cytotoxicity against mouse L929 cells after 72 hrs; type: cell-based; conditions: L929, 72 h; method in brief: as §1
[6] = Therapeutic index, ratio of IC50 for L929 cells to EC50 for reversing paclitaxel resistance in human MDA435/LCC6MDR cells; type: cell-based; conditions: L929 cells (IC50) and MDA435/LCC6MDR cells (EC50)
[7] = Reversal of P-gp-mediated paclitaxel-resistance in human LCC6MDR cells after 5 days by MTS assay; type: cell-based; conditions: 120 h

| SMILES | Ratio [1] | Ratio [2] | IC50 [3] [µM] | IC50 [4] [µM] | IC50 [5] [µM] | selectivity ratio [6] | EC50 [7] [µM] |
| --- | --- | --- | --- | --- | --- | --- | --- |
| CC(C)(C)OC(=O)N(CCOCCOc1ccc(-c2oc3ccccc3c(=O)c2OCc2ccccc2)cc1)CCOCCOc1ccc(-c2oc3ccccc3c(=O)c2OCc2ccccc2)cc1 | 1.2 | 1.1 | > 100 | > 100 | – | – | – |
| COC(=O)c1ccc(CN(CCOCCOc2ccc(-c3cc(=O)c4ccccc4o3)cc2)CCOCCOc2ccc(-c3cc(=O)c4ccccc4o3)cc2)cc1 | 18.9 | 2.1 | 64.8 | 33.3 | 11.4 | – | – |
| O=c1cc(-c2ccc(OCCOCCOCCOCCOc3ccc(-c4cc(=O)c5ccccc5o4)cc3)cc2)oc2ccccc12 | 17.2 | 6.2 | – | – | – | – | – |
| CC(C)(C)OC(=O)N(CCOCCOc1ccc(-c2cc(=O)c3ccccc3o2)cc1)CCOCCOc1ccc(-c2cc(=O)c3ccccc3o2)cc1 | 69.6 | 11.1 | 6.2 | 8 | 11.1 | 34.7 | 0.32 |
| O=c1cc(-c2ccc(OCCOCCN(CCOCCOc3ccc(-c4cc(=O)c5ccccc5o4)cc3)Cc3cc(F)c(F)c(F)c3)cc2)oc2ccccc12 | 80.6 | 3.3 | > 100 | > 75 | > 100 | – | – |
| O=c1cc(-c2ccc(OCCOCCN(CCOCCOc3ccc(-c4cc(=O)c5ccccc5o4)cc3)Cc3ccc(C(F)(F)F)cc3)cc2)oc2ccccc12 | 90.1 | 37.3 | > 100 | > 100 | 32.7 | 218 | 0.15 |
| O=C(O)CCC(=O)N(CCOCCOc1ccc(-c2cc(=O)c3ccccc3o2)cc1)CCOCCOc1ccc(-c2cc(=O)c3ccccc3o2)cc1 | 0.9 | 1.1 | > 100 | 78.4 | – | – | – |
| O=c1cc(-c2ccc(OCCOCCN(CCO)CCOCCOc3ccc(-c4cc(=O)c5ccccc5o4)cc3)cc2)oc2ccccc12 | 32.6 | 5 | 14.8 | 10.7 | 6.9 | – | – |
| O=c1c(OCc2ccccc2)c(-c2ccc(OCCOCCNCCOCCOc3ccc(-c4oc5ccccc5c(=O)c4OCc4ccccc4)cc3)cc2)oc2ccccc12 | 128 | 54.7 | 4.4 | 4.3 | 4.2 | – | – |
| O=c1cc(-c2ccc(OCCOCCN(CCCc3ccccc3)CCOCCOc3ccc(-c4cc(=O)c5ccccc5o4)cc3)cc2)oc2ccccc12 | 56.7 | 12.5 | > 100 | > 100 | 9.5 | 38 | 0.25 |
| CCOC(=O)CCN(CCOCCOc1ccc(-c2cc(=O)c3ccccc3o2)cc1)CCOCCOc1ccc(-c2cc(=O)c3ccccc3o2)cc1 | 43.7 | 5.3 | 17.7 | 13.5 | 18.1 | – | – |
| CC(=O)O[C@H]1C(=O)[C@@]2(C)[C@H]([C@H](OC(=O)c3ccccc3)[C@]3(O)C[C@H](OC(=O)[C@H](O)[C@@H](NC(=O)c4ccccc4)c4ccccc4)C(C)=C1C3(C)C)[C@]1(OC(C)=O)CO[C@@H]1C[C@@H]2O | 1 | – | – | – | – | – | – |
| COc1cccc2oc(-c3ccc(OCCOCCN(CCOCCOc4ccc(-c5cc(=O)c6c(OC)cccc6o5)cc4)C(=O)OC(C)(C)C)cc3)cc(=O)c12 | 109 | 14.9 | 5.4 | 4.6 | 5.5 | – | – |
| Cc1ccc2oc(-c3ccc(OCCOCCN(CCOCCOc4ccc(-c5cc(=O)c6cc(C)ccc6o5)cc4)C(=O)OC(C)(C)C)cc3)cc(=O)c2c1 | 139 | 9.6 | > 100 | > 100 | > 100 | – | – |
| COc1cc(-c2cc(=O)c3ccccc3o2)ccc1OCCOCCNCCOCCOc1ccc(-c2cc(=O)c3ccccc3o2)cc1OC | 1.1 | 0.8 | 23.8 | 12.8 | – | – | – |
| CN(C)c1cccc2c(S(=O)(=O)N(CCOCCOc3ccc(-c4cc(=O)c5ccccc5o4)cc3)CCOCCOc3ccc(-c4cc(=O)c5ccccc5o4)cc3)cccc12 | 1.3 | 1.4 | > 100 | > 100 | – | – | – |
| O=C1c2ccccc2C(=O)N1CCN(CCOCCOc1ccc(-c2cc(=O)c3ccccc3o2)cc1)CCOCCOc1ccc(-c2cc(=O)c3ccccc3o2)cc1 | 118 | 9.6 | 4.9 | 8.6 | 17 | – | – |
| O=c1cc(-c2ccc(OCCOCCN(CCOCCOc3ccc(-c4cc(=O)c5ccccc5o4)cc3)Cc3ccncc3)cc2)oc2ccccc12 | 27.8 | 6.9 | > 100 | > 100 | 26.4 | – | – |

| SMILES | Ratio [1] | Ratio [2] | IC50 [3] [µM] | IC50 [4] [µM] | IC50 [5] [µM] | selectivity ratio [6] | EC50 [7] [µM] |
| --- | --- | --- | --- | --- | --- | --- | --- |
| O=c1cc(-c2ccc(OCCOCCN(CCOCCOc3ccc(-c4cc(=O)c5ccccc5o4)cc3)Cc3ccc([N+](=O)[O-])cc3)cc2)oc2ccccc12 | 128 | 43.7 | > 90 | 86.8 | 88 | 466 | 0.189 |
| CC(C)(C)CC(=O)N(CCOCCOc1ccc(-c2cc(=O)c3ccccc3o2)cc1)CCOCCOc1ccc(-c2cc(=O)c3ccccc3o2)cc1 | 72.9 | 18.9 | > 100 | > 100 | > 100 | – | – |
| O=c1cc(-c2ccc(OCCOCCN(CCOCCOc3ccc(-c4cc(=O)c5ccccc5o4)cc3)Cc3ccccc3F)cc2)oc2ccccc12 | 102 | 43.7 | > 100 | > 100 | > 100 | > 559 | 0.179 |
| O=c1cc(-c2ccc(OCCOCCN(CCOCCOc3ccc(-c4cc(=O)c5ccccc5o4)cc3)Cc3ccc(F)cc3)cc2)oc2ccccc12 | 109 | 31.2 | > 83 | > 100 | 19.7 | 77.3 | 0.255 |
| O=c1cc(-c2ccc(OCCOCCN(CCOCCOc3ccc(-c4cc(=O)c5ccccc5o4)cc3)Cc3ccc(F)c(F)c3)cc2)oc2ccccc12 | 109 | 49.3 | 33.6 | 32.5 | 42.2 | – | – |
| CCN(CCOCCOc1ccc(-c2cc(=O)c3ccccc3o2)cc1)CCOCCOc1ccc(-c2cc(=O)c3ccccc3o2)cc1 | 95.7 | 26.9 | 17.3 | 10.3 | 6.9 | 34.5 | 0.2 |
| Cc1ccc2oc(-c3ccc(OCCOCCNCCOCCOc4ccc(-c5cc(=O)c6cc(C)ccc6o5)cc4)cc3)cc(=O)c2c1 | 139 | 13.9 | 7 | 7.5 | 6 | – | – |
| COc1cc(-c2cc(=O)c3ccccc3o2)ccc1OCCOCCN(CCOCCOc1ccc(-c2cc(=O)c3ccccc3o2)cc1OC)C(=O)OC(C)(C)C | 16.8 | 8.7 | 6.9 | 8.3 | 33.3 | – | – |
| CC(C)(C)OC(=O)N(CCOCCOc1ccc(-c2cc(=O)c3cc(F)ccc3o2)cc1)CCOCCOc1ccc(-c2cc(=O)c3cc(F)ccc3o2)cc1 | 31.9 | 11.3 | > 100 | > 100 | > 100 | – | – |
| O=c1cc(-c2ccc(OCCOCCNCCOCCOc3ccc(-c4cc(=O)c5cc(F)ccc5o4)cc3)cc2)oc2ccc(F)cc12 | 109 | 72.9 | 3.3 | 5.3 | 5.7 | – | – |
| O=C(c1ccccc1)N(CCOCCOc1ccc(-c2cc(=O)c3ccccc3o2)cc1)CCOCCOc1ccc(-c2cc(=O)c3ccccc3o2)cc1 | 42.5 | 7.5 | > 100 | > 100 | 95 | – | – |
| C[C@H](N)C(=O)N(CCOCCOc1ccc(-c2cc(=O)c3ccccc3o2)cc1)CCOCCOc1ccc(-c2cc(=O)c3ccccc3o2)cc1 | 0.9 | 1 | 4.6 | 4.4 | – | – | – |
| COc1cccc2oc(-c3ccc(OCCOCCNCCOCCOc4ccc(-c5cc(=O)c6c(OC)cccc6o5)cc4)cc3)cc(=O)c12 | 1.2 | 1.2 | 10.2 | 8.8 | – | – | – |
| O=c1cc(-c2ccc(OCCOCCNCCOCCOc3ccc(-c4cc(=O)c5ccccc5o4)cc3)cc2)oc2ccccc12 | 139 | 72.9 | 2.4 | 3.3 | 5.9 | 19.3 | 0.305 |
| Cc1ccc(S(=O)(=O)N(CCOCCOc2ccc(-c3cc(=O)c4ccccc4o3)cc2)CCOCCOc2ccc(-c3cc(=O)c4ccccc4o3)cc2)cc1 | 21.6 | 5.8 | > 100 | > 100 | > 100 | – | – |
| C/C=C/C[C@@H](C)C(=O)[C@H]1C(=O)N[C@@H](C(C)C)C(=O)N(C)CC(=O)N(C)[C@@H](CC(C)C)C(=O)N[C@@H](C(C)C)C(=O)N(C)[C@@H](CC(C)C)C(=O)N[C@@H](C)C(=O)N[C@H](C)C(=O)N(C)[C@@H](CC(C)C)C(=O)N(C)[C@@H](CC(C)C)C(=O)N(C)[C@@H](C(C)C)C(=O)N1C [VALSPODAR] | 85.1 | – | 14.6 | 25.3 | > 100 | – | – |
| O=c1cc(-c2ccc(OCCOCCN(CCOCCOc3ccc(-c4cc(=O)c5ccccc5o4)cc3)Cc3ccccn3)cc2)oc2ccccc12 | 95.7 | 15.8 | 29.7 | 10 | 10 | – | – |
| CS(=O)(=O)N(CCOCCOc1ccc(-c2cc(=O)c3ccccc3o2)cc1)CCOCCOc1ccc(-c2cc(=O)c3ccccc3o2)cc1 | 20.1 | 12.8 | 42.6 | 27.5 | 13.4 | – | – |
